Only some compounds are listed: those with a hit (about 2.5% of all), similar ones and a draw of the others.
SENP8 block-1: inhibitors of human SENP8 protease | purified SENP8, Z-RLRGG-aminoluciferin cleavage, luminescence | inhibition, % at 10 µM | actives 1.2% (n = 330,000); in the data active = inhibition above about 50%
SENP6 block: inhibitors of human SENP6 protease | Q9GZR1 | Recombinant SENP6 catalytic domain, aminoluciferin luminescence | actives 1.8% (n = 330,000) | inhibition, % at 10 µM;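 active = inhibition above about 50% at the single tested dose, limit read from the data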;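 note: plate controls were DMSO wells with enzyme for no effect and DMSO wells lacking enzyme for full effect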
Target sequence (Q9GZR1 628-1112 limits assumed): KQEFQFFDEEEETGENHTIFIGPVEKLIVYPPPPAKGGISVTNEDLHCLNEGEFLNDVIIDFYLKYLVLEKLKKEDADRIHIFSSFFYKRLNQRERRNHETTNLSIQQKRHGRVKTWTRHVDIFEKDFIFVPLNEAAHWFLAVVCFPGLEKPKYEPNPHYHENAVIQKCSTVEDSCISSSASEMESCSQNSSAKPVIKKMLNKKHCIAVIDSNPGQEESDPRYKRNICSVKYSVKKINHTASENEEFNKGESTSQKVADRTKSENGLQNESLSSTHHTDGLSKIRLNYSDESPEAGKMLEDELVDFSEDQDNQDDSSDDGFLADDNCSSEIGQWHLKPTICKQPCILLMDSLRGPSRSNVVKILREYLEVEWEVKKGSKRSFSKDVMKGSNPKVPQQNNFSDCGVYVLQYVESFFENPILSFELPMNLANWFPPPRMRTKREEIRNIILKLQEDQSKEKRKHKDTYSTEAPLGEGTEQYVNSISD
SENP8 block-2: blocks human SENP8 cleavage of Nedd8 substrate. actives 0.64% (n = 360,000). Q96LD8. inhibition, % at 20 µM. recombinant SENP8, Nedd8 substrate fluorescence; in the data active = inhibition mostly above about 40%, no sharp cut-off; inactive = mostly below about 27%
SENP1 FRET inh: blocks the human SENP1 SUMO protease catalytic domain | Q9P0U3 | recombinant SENP1 catalytic domain, CyPet-SUMO1-YPet FRET cleavage | inhibition, % at 10 µM | actives 0.21% (n = 360,000) | AID 624204;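 active = inhibition at least 30% at 10 µM, raw YFP signal under a set limit, fluorescence ratio 0.5 to 1.5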;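 note: 0% = enzyme with DMSO and 100% = no enzyme wells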
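Compound: 10 µM single point, 0.5% DMSO; Test system: hSENP1 catalytic domain, recombinant; Timing: 50 min reaction at room temperature; Technique: FRET, CFP and YFP emission; Control set: no-enzyme wells low, DMSO-plus-enzyme wells high control.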
SENP7 inh: blocks the human protease SENP7 | recombinant SENP7, Z-RLRGG-aminoluciferin luminescence, 40 min | inhibition, % at 5 µM | actives 1.5% (n = 330,000) | AID 434973;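 active = inhibition above about 50% at the single test dose, limit read from the data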;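 note: plate controls were DMSO with enzyme for no effect and no enzyme buffer wells for full effect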
Active calls of the source: *; . = no result shown.

SMILES | SENP8 block-1 | SENP6 block | SENP8 block-2 | SENP1 FRET inh | SENP7 inh
Cc1ccccc1NC(=O)C(=O)Nc1ccccc1C | 9 | 30 | 11 | 0 | 80*
Cc1ccn2cc(-c3ccc(O)c(O)c3)nc2c1 | 56* | 67* | -280 | 4 | 67*
CCCCn1nnnc1C1(C)CCC(=O)N1CCOC (centres undefined) | . | . | 16 | 0 | .
Cn1cccc1C(=O)/C(C#N)=C/c1ccc(F)cc1 | -1 | 15 | 10 | 14 | 0
CC(=O)c1ccc2c(c1)C1C=CCC1C(c1ccncc1)N2 (centres undefined) | 7 | 37 | 16 | 38* | 18
Oc1ccc2ccccc2c1C=NCc1ccccc1 | 14 | 60* | 6 | -20 | 14
NC(=S)N=Nc1c(O)cc(O)c2[nH]c(=O)ccc12 | . | . | 75* | -5 | .
O=C(Nc1ccc(F)cc1)C(c1cccc(F)c1)N1CCN(Cc2c(F)cccc2Cl)CC1 (centres undefined) | . | . | 12 | 3 | .
Cc1ccccc1-c1cnc(C(O)c2ccc(C(C)(C)C)cc2)[nH]1 (centres undefined) | . | . | 25 | -1 | .
Cc1cc(C(=O)NNC(=O)Cc2ccc(Cl)cc2)c(C)o1 | 2 | 2 | 2 | 2 | -1
Cc1[nH]c2c(C)cccc2c1CCNC(=O)c1ccc2c(c1[N+](=O)[O-])C(=O)c1ccccc1C2=O | 7 | -3 | 43* | 1 | 6
O=C1c2ccccc2C(=O)c2cc(N3CCCCC3)ccc21 | . | . | 44* | 95* | .
CCN(CC)c1ccc(NC(=O)CSc2ccsc2[N+](=O)[O-])c(C)c1 | 3 | 7 | 46* | 3 | 6
Cc1ccc(NC(=O)Nc2cccc(Cl)c2)c(C(=O)O)c1 | 73* | 45 | -367 | 3 | 69*
CCOC(=O)/C(=C/c1c(C)n(C)c2ccc([N+](=O)[O-])cc12)C(C)=O | 0 | -2 | 21 | 3 | -5
CCOc1ccc(NC2=C(Cl)C(=O)N(C3CCCCC3)C2=O)cc1 | 2 | 6 | 16 | 6 | 5
Cc1ccc(C)c(S(=O)(=O)Nc2nc3ccc(S(N)(=O)=O)cc3s2)c1 | 1 | 8 | -6 | -4 | 3
COc1ccc(/C=C2/C(=O)N(c3cccc(F)c3)N=C2C)c(OC)c1 | -2 | 20 | 41* | 1 | 49
O=C(NC(=O)c1ccccc1)Nc1ccccn1 | 94* | 99* | 3 | 2 | 100*
COc1cccc(OC(=O)c2ccccc2)c1OC(=O)c1ccccc1 | . | . | 12 | -1 | .
CC(=O)c1ccc(NS(=O)(=O)c2ccc(N)cc2)cc1 | 5 | -10 | 4 | 1 | 0
NS(=O)(=O)c1ccc(N=Nc2c(-c3ccccc3)[nH]n(-c3nc(-c4ccccc4)cs3)c2=O)cc1 | -13 | 0 | 30 | 7 | -7
CCC(COC(=O)c1ccccc1)Oc1cc(NCc2ccccc2)c2ncn(C(C)C)c2c1 (centres undefined) | -5 | -9 | 44* | -30 | 0
O=C(O)C1=NN(c2cc(Cl)c(S(=O)(=O)O)cc2Cl)C(=O)C1 | . | . | 3 | 9 | .
N#C/C(=N\Nc1ccc(S(=O)(=O)N2CCc3ccccc32)cc1)C(N)=S | -7 | -20 | 41* | 4 | -6
SMILES | SENP8 block-1 | SENP6 block | SENP8 block-2 | SENP1 FRET inh | SENP7 inh
C=C1c2cccc(O)c2C(O)=C2C(=O)[C@]3(O)C(O)=C(C(N)=O)C(=O)[C@@H](N(C)C)[C@@H]3[C@@H](O)[C@H]12 | 0 | -3 | 36 | 31* | 1
O=C1/C(=C/c2ccc(O)c(O)c2)SC(=S)N1Nc1ccccc1 | . | . | 28 | 36* | .
C=C[C@]1(C)C=C2CCC3[C@](C)(CCC[C@@]3(C)C(=O)O)C2CC1 (some centres undefined) | 6 | 6 | 60* | 3 | 8
O=C(O)COc1ccccc1/C=N/NC(=O)CSc1nnc(SCc2cccc3ccccc23)s1 | 27 | -11 | 16 | 1 | 1
O=c1c2c(nc3cc(-c4cccc(F)c4)[nH]n13)CCC2 | 44 | 60* | -270 | 2 | 45
O=C(Nc1ccc2oc(-c3ccccc3)nc2c1)C1CCCO1 (centres undefined) | 31 | 43 | -427 | 0 | 35
CCOc1ccc(CN2CCN(S(=O)(=O)c3ccc(NC(C)=O)cc3)CC2)cc1 | -3 | -33 | 12 | 1 | -2
Cc1[nH]n(-c2ccccc2)c(=O)c1C(C[N+](=O)[O-])c1ccccc1Cl (centres undefined) | 0 | 19 | 64* | 2 | 47
CCN(CC)c1ccc(/C=C(\C#N)C(=O)c2ccc(Br)cc2)cc1 | . | . | 50* | -27 | .
COC(=O)/C=C1\S/C(=N/N=C/c2ccc(Cl)cc2)NC1=O | 0 | -1 | 43* | 2 | 19
Cc1ccc(Nc2nnc(-c3ccccc3N)o2)cc1C | -8 | -3 | -433 | 0 | 63*
CCOC(=O)c1c2c(n(Cc3ccccc3)c1C)C(=O)C(=O)c1ccccc1-2 | . | . | 100* | 0 | .
Nc1[nH]n2c(=O)c3c(nc2c1N=Nc1ccc(Cl)cc1)CCCC3 | 9 | 16 | 45* | 5 | 14
C=CCSc1nc(C)cc(C(=O)OCC)c1C#N | -7 | -4 | -42 | 1 | -4
CCOC(=O)NC(=O)/C(N=Nc1cccc(C(F)(F)F)c1)=C(\C)O | -8 | -11 | 14 | 0 | -2
CC(C)(C)c1ccc(CC(=O)N2CCC2(C)C(=O)NS(=O)(=O)c2ccc(Cl)cc2)cc1 (centres undefined) | . | . | 3 | 1 | .
O=C(c1ccco1)n1c(=S)nc2ccccn21 | -8 | 10 | -12 | -2 | 27
OC[C@@H]1CN(CCN2CCOCC2)C[C@H](n2cnc3c(N4CCCC4)ncnc32)O1 | . | . | 16 | -1 | .
O=C(CC1NCCNC1=O)Nc1cccc([N+](=O)[O-])c1 (centres undefined) | -2 | 12 | 12 | 2 | 8
Cc1nc2c(-c3ccc(F)cc3)c(C)nn2c(C)c1CCC(=O)Nc1ccccc1 | 3 | 61* | -20 | -2 | 6
O=C1C(=O)c2ccccc2C([O-])=C1[n+]1ccccc1 | 13 | 41 | 59* | 0 | 6
COc1cc(S(=O)(=O)Nc2ccc(C)cc2)ccc1N=Cc1c(C)[nH]n(-c2ccccc2)c1=O | -7 | 4 | 46* | 7 | 6
COc1ccc(-c2coc3cc(OC)cc(O)c3c2=O)cc1 | -11 | 30 | 16 | 4 | 63*
O=C(CC1Nc2ccccc2NC1=O)NCCc1ccccc1 (centres undefined) | 4 | 1 | -273 | -63 | 5
COc1ccc(C=CC(=O)c2ccc([N+](=O)[O-])cc2)cc1 | . | . | 5 | 6 | .
SMILES | SENP8 block-1 | SENP6 block | SENP8 block-2 | SENP1 FRET inh | SENP7 inh
Cc1ccc(S(=O)(=O)Cn2nnnc2C(C(C)C)N2CCc3ccccc3C2)cc1 (centres undefined) | 1 | 29 | 64* | -5 | 10
Cc1csc(NC(=O)/C=C/c2ccc3c(c2)OCO3)n1 | 38 | 77* | -64 | 0 | 61*
C[C@@H]1CN([C@H](C)CO)C(=O)c2cc(Br)cnc2O[C@H]1CN(C)C | . | . | -17 | 2 | .
O=c1ccnc(SCCc2ccccc2)[nH]1 | -10 | -21 | 13 | 2 | -13
Nc1cc2nc3ccccc3oc-2cc1=O | 18 | 37 | 44* | 33* | 13
O=C(O)c1ccc(N=NNc2cccc([N+](=O)[O-])c2)cc1 | 96* | 95* | 40* | 1 | 98*
Nc1ccc(N2CCN(C(=O)c3cccs3)CC2)cc1 | -8 | -3 | 50* | 26 | -4
COc1cccc(NC(=O)CN(C)CC(=O)Nc2cccc(C(F)(F)F)c2)c1 | -3 | 9 | 17 | 3 | 0
Cc1nccc(-c2cccc(N/N=C(\C#N)C(=O)c3ccccc3)c2)n1 | 3 | 5 | 38* | 0 | -1

Screens as filed in PubChem.
